According to paper PMC2819108 (Bioorganic & medicinal chemistry, 2009):

Key:
MCF-7 cells = assay: Cell cycle assay; assay type: cell-based, human; settings: up to 5 μM; 48 h treatment; Fig. 3
Procedure, shortened: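 MCF-7 cells at 2×10^5 cells/ml were seeded in DMEM with 5% fetal calf serum and left overnight at 37 °C to attach. Different concentrations of test compound were then added. After 48 h of treatment, cell-cycle distribution was measured by flow cytometry.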

A-10 cells = assay: Loss of microtubules in A-10 cells; assay type: cell-based; settings: 20 μM compound; Fig. 2
rat thoracic aorta rings = assay: Aortic ring assay; settings: 5 μM; day 6; Fig. 5
Procedure, shortened: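 Thoracic aortas from normal 1–2-month-old rats were excised into ice-cold PBS, cleaned of fibroadipose tissue, and cut into 1–1.5 mm cross-sections. Sections were washed five times in PBS, embedded in Matrigel on coverslips, and held 15 min at 37 °C, 5% CO2. EBM2 containing test compound (1–100 µM) was then added. Sprouting was examined on day 6 against an untreated control.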

[1] = test system: 54 human cancer cell lines; assay: NCI human cancer cell proliferation assay; assay type: cell-based; settings: 48 h, read-out: GI50 in 16 of the 54 cell lines
Procedure, shortened: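 The NCI human tumour cell line panel was exposed to test compound at five concentrations in 10-fold serial dilution for 48 h. Growth inhibition was read as total cell protein by sulforhodamine B assay. GI50 was calculated from log dose-response curves.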

[2] = test system: HUVEC (human umbilical vein endothelial cells); assay: Angiogenesis assay in vitro; assay type: cell-based; settings: 1 μM; 16 h treatment; Fig. 4
Procedure, shortened: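 HUVEC (1×10^5 cells) seeded on Matrigel in EBM-2 medium and treated with the test compound over several dose ranges (figure panels: 1 and 10 µM, with untreated control). Tube formation was observed after 16 h of treatment.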

[3] = test system: MCF-7 human breast carcinoma cells; assay: MCF-7 cell proliferation assay; assay type: cell-based; settings: relative to CA-4

Compound	effect on MCF-7 cell cycle (G2/M phase arrest) (MCF-7 cells)	effect on interphase microtubule network of A-10 cells (A-10 cells)	functional angiogenesis in aortic ring assay (sprout formation) (rat thoracic aorta rings)	GI50 [1] [µM]	HUVEC tube formation [2]	fold less active than CA-4 as inhibitor of MCF-7 cell growth [3]
COc1ccc(/C=C/C(=O)c2cc(OC)c(OC)c(OC)c2)cc1B(O)O [compound 4, 2-Methoxy-5-[(1E)-3-oxo-3-(3,4,5-trimethoxyphenyl)prop-1-en-1-yl]boronic acid]	did not cause significant G2/M phase arrest	extensive thinning of the network of microtubules	dramatically inhibited functional angiogenesis	0.01 to 0.2	significantly inhibited the tube formation	
COc1ccc(/C=C/C(=O)c2cc(OC)c(OC)c(OC)c2)cc1O [compound 6, (2E)-3-(3-Hydroxy-4-methoxyphenyl)-1-(3,4,5-trimethoxyphenyl) prop-2-en-1-one]		complete disappearance of the microtubule network				3–4 fold
